Experimental data taken from ChEMBL document CHEMBL4346663, “N-Cinnamoylanthranilates as human TRPA1 modulators: Structure-activity relationships and channel binding sites” (Eur J Med Chem, 2019).
Activity calls are given as the source filed them. The calls are words filed in the database; no cut-off is given here.

Experiments:
[1] = Dissociation constant, pKa of the compound at pH 7.4; type: physicochemical
[2] = biological target: T1, Transient receptor potential cation channel subfamily A member 1 (Homo sapiens, UniProt O75762); assay: Agonist activity at human TRPA1 expressed in HEK293 cells assessed as increase in calcium influx at 3 uM by Fluo-4-AM dye based fluorescence assay relative to calcimycin; type: cell-based
Procedure, shortened: (§1)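 Stably transfected hTRPA1- or hTRPM8-HEK293 cells on poly-D-lysine plates for 48 h, loaded with Fluo-4AM (2 µM, 45 min, dark, room temperature), in isotonic HEPES buffer pH 7.4. FlexStation 240 s run: 20 s baseline, compound added, calcimycin added at 180 s. ΔRFU expressed as % calcimycin, DMSO-subtracted. Screening N = 3. Dose-response curves fitted for logEC50 (N = 3 in duplicate or triplicate).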

[3] = biological target: T2, Transient receptor potential cation channel subfamily M member 8 (Homo sapiens, UniProt Q7Z2W7); assay: Antagonist activity at human TRPM8 expressed in HEK293 cells assessed as increase in calcium influx at 3 uM incubated for 10 mins prior to WS5 challenge by Fluo-4-AM dye based fluorescence assay relative to WS5; type: cell-based; design: scale not given: the % may be the effect or the level left
Procedure, shortened: (§2)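 hTRPM8-HEK293 cells loaded with Fluo-4AM (2 µM, 45 min). Test compound pre-incubated 10 min before WS5 standard agonist. FlexStation fluorescence at 485/538 nm. ΔRFU given as % of WS5 response after DMSO vehicle subtraction. N = 3. IC50 from dose-response curves.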

[4] = biological target: T1, Transient receptor potential cation channel subfamily A member 1; assay: Agonist activity at human TRPA1 expressed in HEK293 cells assessed as increase in calcium influx at 30 uM by Fluo-4-AM dye based fluorescence assay relative to calcimycin; type: cell-based; procedure, shortened: as §1
[5] = biological target: T2, Transient receptor potential cation channel subfamily M member 8; assay: Agonist activity at human TRPM8 expressed in HEK293 cells assessed as increase in calcium influx at 100 uM by Fluo-4-AM dye based fluorescence assay relative to calcimycin; type: cell-based; procedure, shortened: as §1
[6] = biological target: T1, Transient receptor potential cation channel subfamily A member 1; assay: Antagonist activity at human TRPA1 expressed in HEK293 cells assessed as increase in calcium influx at 100 uM incubated for 10 mins prior to CA addition by Fluo-4-AM dye based fluorescence assay relative to CA; type: cell-based; design: scale not given: the % may be the effect or the level left
Procedure, shortened: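 hTRPA1-HEK293 cells loaded with Fluo-4AM (2 µM). Compound pre-incubated 10 min, then cinnamaldehyde standard agonist added. FlexStation read, ex 485/em 538 nm. ΔRFU normalized to the CA response set at 100 % after DMSO vehicle subtraction. N = 3. logIC50 taken from dose-response fits.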

[7] = biological target: T2, Transient receptor potential cation channel subfamily M member 8; assay: Antagonist activity at human TRPM8 expressed in HEK293 cells assessed as increase in calcium influx at 100 uM incubated for 10 mins prior to WS5 challenge by Fluo-4-AM dye based fluorescence assay relative to WS5; type: cell-based; design: scale not given: the % may be the effect or the level left; procedure, shortened: as §2
[8] = biological target: T2, Transient receptor potential cation channel subfamily M member 8; assay: Agonist activity at human TRPM8 expressed in HEK293 cells assessed as increase in calcium influx at 30 uM by Fluo-4-AM dye based fluorescence assay relative to calcimycin; type: cell-based; procedure, shortened: as §1
[9] = biological target: T1, Transient receptor potential cation channel subfamily A member 1; assay: Agonist activity at human TRPA1 expressed in HEK293 cells assessed as increase in calcium influx by Fluo-4-AM dye based fluorescence assay; type: cell-based; settings: for EC50: read-out: EC50; procedure, shortened: as §1
[10] = system: Transient receptor potential cation channel subfamily A member 1 (Homo sapiens), O75762 [F909A]; assay: Agonist activity at human TRPA1 Phe909Ala mutant expressed in HEK293 cells assessed as Ca2+ influx at 30 uM by fluorescence assay; type: cell-based
Procedure, shortened: (§3)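 HEK293 cells stably expressing hTRPA1 point mutants (C621A, F909A or F944A), single-cell cloned under G418 selection. Cells plated on poly-D-lysine for 48 h, loaded with Fluo-4AM 2 µM for 45 min at room temperature. FlexStation read (ex 485/em 538 nm): 20 s baseline, compound added, calcimycin added at 180 s. Response expressed as % calcimycin from ΔRFU, vehicle-subtracted, and compared with wild-type hTRPA1 cells.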

[11] = system: Transient receptor potential cation channel subfamily A member 1 (Homo sapiens), O75762 [F944A]; assay: Agonist activity at human TRPA1 Phe944Ala mutant expressed in HEK293 cells assessed as Ca2+ influx at 30 uM by fluorescence assay; type: cell-based; procedure, shortened: as §3
[12] = system: Transient receptor potential cation channel subfamily A member 1 (Homo sapiens), O75762 [F909A]; assay: Agonist activity at human TRPA1 Phe909Ala mutant expressed in HEK293 cells assessed as Ca2+ influx at 10 uM by fluorescence assay; type: cell-based; procedure, shortened: as §3
[13] = biological target: T2, Transient receptor potential cation channel subfamily M member 8; assay: Agonist activity at human TRPM8 expressed in HEK293 cells assessed as increase in calcium influx at 3 uM by Fluo-4-AM dye based fluorescence assay relative to calcimycin; type: cell-based; procedure, shortened: as §1
[14] = biological target: T1, Transient receptor potential cation channel subfamily A member 1; assay: Antagonist activity at human TRPA1 expressed in HEK293 cells assessed as increase in calcium influx at 3 uM incubated for 10 mins prior to CA challenge by Fluo-4-AM dye based fluorescence assay […]; type: cell-based; design: scale not given: the % may be the effect or the level left
[15] = system: Transient receptor potential cation channel subfamily A member 1 (Homo sapiens), O75762 [F909A]; assay: Agonist activity at human TRPA1 Phe909Ala mutant expressed in HEK293 cells assessed as Ca2+ influx at 100 uM by fluorescence assay; type: cell-based
Procedure, shortened: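 HEK293 cells stably expressing hTRPA1 point mutants, made by FuGENE 6 transfection, G418 (0.5 mg ml-1) selection and single-cell cloning, grown in DMEM with 25 mM HEPES, 10% FBS and geneticin. Ca2+ influx was read by Fluo dye fluorescence at room temperature, with calcimycin added at the end. Response was ΔRFU as % of calcimycin, with the DMSO vehicle subtracted.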

[16] = biological target: T1, Transient receptor potential cation channel subfamily A member 1; assay: Antagonist activity at human TRPA1 expressed in HEK293 cells assessed as inhibition of CA-induced increase in calcium influx incubated for 10 mins prior to CA addition by Fluo-4-AM dye based fluorescence assayy; type: cell-based

Transient receptor potential cation channel subfamily A member 1 (Homo sapiens), O75762 [F909A], sequence (O75762 whole entry F909A): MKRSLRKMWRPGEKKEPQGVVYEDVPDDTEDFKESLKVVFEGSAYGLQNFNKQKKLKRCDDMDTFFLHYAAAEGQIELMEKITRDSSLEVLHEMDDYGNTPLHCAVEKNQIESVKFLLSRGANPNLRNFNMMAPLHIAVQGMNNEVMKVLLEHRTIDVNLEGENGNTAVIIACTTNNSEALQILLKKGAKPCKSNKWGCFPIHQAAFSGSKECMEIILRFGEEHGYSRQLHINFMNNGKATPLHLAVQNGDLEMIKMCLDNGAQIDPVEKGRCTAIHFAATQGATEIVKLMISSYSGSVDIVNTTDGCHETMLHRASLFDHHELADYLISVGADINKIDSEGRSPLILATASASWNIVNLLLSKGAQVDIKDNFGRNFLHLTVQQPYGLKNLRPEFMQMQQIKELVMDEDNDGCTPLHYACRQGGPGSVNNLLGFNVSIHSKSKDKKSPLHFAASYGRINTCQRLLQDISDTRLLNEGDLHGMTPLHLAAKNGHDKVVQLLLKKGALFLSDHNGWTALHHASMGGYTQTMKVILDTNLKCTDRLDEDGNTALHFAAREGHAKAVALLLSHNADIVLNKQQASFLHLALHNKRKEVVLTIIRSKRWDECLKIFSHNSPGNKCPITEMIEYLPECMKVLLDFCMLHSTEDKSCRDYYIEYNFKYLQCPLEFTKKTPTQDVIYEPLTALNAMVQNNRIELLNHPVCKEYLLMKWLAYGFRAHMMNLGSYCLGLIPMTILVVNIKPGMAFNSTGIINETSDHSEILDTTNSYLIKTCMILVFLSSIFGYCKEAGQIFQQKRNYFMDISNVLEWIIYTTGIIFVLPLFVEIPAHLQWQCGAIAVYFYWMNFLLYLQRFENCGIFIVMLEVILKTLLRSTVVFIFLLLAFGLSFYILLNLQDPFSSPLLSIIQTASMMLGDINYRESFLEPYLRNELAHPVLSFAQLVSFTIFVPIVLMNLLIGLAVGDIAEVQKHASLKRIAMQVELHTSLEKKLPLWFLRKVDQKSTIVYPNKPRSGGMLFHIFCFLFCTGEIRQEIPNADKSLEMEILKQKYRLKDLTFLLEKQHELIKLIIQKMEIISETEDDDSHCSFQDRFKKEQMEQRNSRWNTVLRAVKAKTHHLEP
T2 sequence (Q7Z2W7 whole entry, looked up): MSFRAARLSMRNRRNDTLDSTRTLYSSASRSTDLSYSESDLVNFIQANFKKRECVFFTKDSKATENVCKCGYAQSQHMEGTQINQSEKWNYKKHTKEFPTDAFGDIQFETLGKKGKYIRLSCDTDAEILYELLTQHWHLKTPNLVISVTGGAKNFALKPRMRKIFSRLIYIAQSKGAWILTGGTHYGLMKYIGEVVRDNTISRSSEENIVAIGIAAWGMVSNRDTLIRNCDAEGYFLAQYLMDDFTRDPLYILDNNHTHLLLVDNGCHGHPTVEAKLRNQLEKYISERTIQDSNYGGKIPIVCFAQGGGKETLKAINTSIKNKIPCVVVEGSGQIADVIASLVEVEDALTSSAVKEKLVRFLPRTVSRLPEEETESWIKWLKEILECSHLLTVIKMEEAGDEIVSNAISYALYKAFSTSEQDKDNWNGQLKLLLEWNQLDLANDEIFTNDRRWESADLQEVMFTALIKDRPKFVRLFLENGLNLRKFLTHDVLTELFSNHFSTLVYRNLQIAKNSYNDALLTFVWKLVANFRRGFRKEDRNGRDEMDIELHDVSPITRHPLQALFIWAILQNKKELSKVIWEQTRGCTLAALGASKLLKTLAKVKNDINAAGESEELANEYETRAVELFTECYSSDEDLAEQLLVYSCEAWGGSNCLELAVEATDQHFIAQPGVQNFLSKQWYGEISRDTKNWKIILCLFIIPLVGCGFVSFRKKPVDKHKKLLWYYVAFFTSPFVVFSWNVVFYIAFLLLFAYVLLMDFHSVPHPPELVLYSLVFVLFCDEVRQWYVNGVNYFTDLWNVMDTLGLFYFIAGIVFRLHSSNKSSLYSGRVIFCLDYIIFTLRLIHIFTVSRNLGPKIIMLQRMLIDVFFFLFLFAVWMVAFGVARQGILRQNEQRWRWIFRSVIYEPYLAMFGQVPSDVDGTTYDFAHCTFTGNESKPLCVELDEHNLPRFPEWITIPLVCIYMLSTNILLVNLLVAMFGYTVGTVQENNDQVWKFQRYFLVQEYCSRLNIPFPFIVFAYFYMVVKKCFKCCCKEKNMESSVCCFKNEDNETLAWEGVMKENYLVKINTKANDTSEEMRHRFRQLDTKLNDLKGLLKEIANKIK
T1 sequence (O75762 whole entry): as the sequence (O75762 whole entry F909A) above, with A909F counted along it
Transient receptor potential cation channel subfamily A member 1 (Homo sapiens), O75762 [F944A], sequence (O75762 whole entry F944A): as the sequence (O75762 whole entry F909A) above, with A909F, F944A counted along it

| SMILES | pKa [1] | Activity [2] [%] | Activity [3] [%] | Activity [4] [%] | Activity [5] | Activity [6] [%] | Activity [7] [%] | Activity [8] | also measured |
| --- | --- | --- | --- | --- | --- | --- | --- | --- | --- |
| COC(=O)c1ccccc1NC(=O)/C=C/c1ccc(C)cc1 | 13.9 | 28 | 88 |  |  |  |  |  |  |
| O=C(CCc1ccccc1)Nc1ccccc1C(=O)O | 3.5 |  |  | 10 | inactive | 81 | 48 | inactive |  |
| Cc1ccc(/C=C/C(=O)Nc2ccccc2C(=O)O)cc1 | 3.5 |  |  | 30 | inactive | 40 | 48 | inactive | EC50 [9]: 149 µM; Activity [10]: Active; Activity [11]: inactive |
| O=C(/C=C/c1ccccc1)Nc1ccccc1C(=O)O | 3.5 |  |  | 24 | inactive | 42 | 48 | inactive |  |
| C=CC=O [ACROLEIN] |  |  |  |  |  |  |  |  | EC50 [9]: 27 µM; Activity [10]: Active; Activity [11]: inactive |
| C=CCN=C=S |  |  |  |  |  |  |  |  | Activity [12]: Active |
| O=C(O)C1CCCCN1C(=O)/C=C/c1ccccc1 (racemic) | 3.3 |  |  | 7 | inactive | 71 | 72 | inactive |  |
| COC(=O)c1ccccc1NC(=O)/C=C/c1ccccc1 | 13.9 | 22 | 61 |  |  |  |  |  | Activity [13]: inactive; Activity [14]: inactive |
| COC(=O)c1ccccc1NC(=O)/C(=C/c1ccccc1)c1ccccc1 | 13.9 | 63 | 48 |  |  |  |  |  | Activity [13]: 23%; Activity [14]: 51% |
| Cc1ccc(C(C)C)c(O)c1 |  |  |  |  |  |  |  |  | Activity [15]: Active |
| COc1cccc(NC(=O)/C=C/c2ccc(Cl)cc2)c1 |  |  |  |  |  |  |  |  | pEC50 [9]: inactive |
| COC(=O)c1ccccc1NC(=O)/C(C)=C/c1ccccc1 | 13.9 | 49 | 30 |  |  |  |  |  | Activity [14]: 73% |
| O=C(O)[C@@H]1CCCN1C(=O)/C=C/c1ccccc1 | 3.2 |  |  | 5 | inactive | 79 | 65 | inactive |  |
| CC(=C\c1ccc(Cl)cc1)/C(C)=N/O [AP18 5] |  |  |  |  |  |  |  |  | IC50 [16]: 4 µM |
| COC(=O)c1ccccc1NC(=O)/C=C/c1ccc(Br)cc1 | 13.8 | 41 | 79 |  |  |  |  |  |  |
| COC(=O)c1ccccc1NC(=O)/C=C/c1ccc(F)cc1 | 13.9 | 34 | 85 |  |  |  |  |  |  |
| O=C(/C=C/c1ccc([N+](=O)[O-])cc1)Nc1ccccc1C(=O)O | 3.4 |  |  | 25 | inactive | 33 | 39 | inactive | EC50 [9]: 219 µM |
| CCOc1cc(/C=C/C(=O)Nc2ccccc2C(=O)O)ccc1O | 3.5 |  |  | 5 | inactive | 34 | 73 | inactive | IC50 [16]: 106 µM |
